Rows were chosen to be rich in hits. Some 3.4% of all compounds tested hit in one or more screens of this group.
ROMK primary: human ROMK K+ channel modulation, primary screen. P48048. Tet-inducible ROMK, thallium flux fluorescence; actives lie on both sides. B-score at 10 µM. 130,000 compounds, 2% hits;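 active = signal ratio slope over the read window, or its plate-corrected B-score, at least 3 SD from the plate mean, either direction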;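 note: B-score of the F/F0 ratio slope over 7 to 12 s after thallium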
p97 inhibitor: blocks human p97 ATPase activity | P55072 | recombinant p97 ATPase, Kinase-Glo ATP luminescence, 3 h | inhibition, % at 8 µM | 220,000 compounds, 0.42% hits; in the data active = inhibition above about 15%
MDM2 E3 inh: inhibitors of human Mdm2 E3 ubiquitin ligase | Q00987 | cell-based MDM2 ubiquitination luciferase reporter, 2 h; 0 = plate control, 100 = twice control, blank-subtracted | signal enhancement, % at 5 µM | 210,000 compounds, 0.11% hits | AID 1230;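 active = signal enhancement of 30% or more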;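 note: luminescence tracks abundance of the self-degrading MDM2-luciferase fusion protein; higher signal means inhibition of MDM2 E3 ligase activity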
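Material: stable MDM2–luciferase fusion reporter cells / Quantity: 2000 cells/well / Dosing: single 5 µM compound dose, 0.2% final DMSO / Buffer or medium: DMEM / Schedule: 4 h cell settling then 2 h compound exposure, 37 °C / Detection: luminescence with SteadyLite reagent, 15 min at room temperature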
Redox H2O2 prof: compounds producing H2O2 with reducing agent – biochemical, NIH compound library profiling, artefact control for MLSCN library redox annotation, primary screen | 200,000 compounds, 0.03% hits | AID 878 | DTT-dependent redox cycling H2O2, phenol red/HRP absorbance; 100% = 100 µM peroxide control, 0% = buffer | activation, % at 10 µM;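 active = activation of at least 50% relative to the plate's high and low controls in the primary single-dose screen; inactive = activation below 50%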;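 note: compound incubated with DTT at 0.8 mM final as the reducing agent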
Cl transport mod: modulators of human KCC2 chloride dependent transport. KCC2 cells, thallium flux FluoZin-2 fluorescence. B-score of Tl+ flux slope (higher = more flux/activation; lower = inhibition) at 10 µM. 190,000 compounds, 2.2% hits. AID 1456;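 active = thallium flux slope and its plate-corrected score both differing from the plate sample mean at a set confidence after two filtering rounds, in either direction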;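 note: slope of fluorescence scaled to starting intensity during 10 to 20 s after thallium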
Target sequence (Q9H2X9 whole entry, looked up): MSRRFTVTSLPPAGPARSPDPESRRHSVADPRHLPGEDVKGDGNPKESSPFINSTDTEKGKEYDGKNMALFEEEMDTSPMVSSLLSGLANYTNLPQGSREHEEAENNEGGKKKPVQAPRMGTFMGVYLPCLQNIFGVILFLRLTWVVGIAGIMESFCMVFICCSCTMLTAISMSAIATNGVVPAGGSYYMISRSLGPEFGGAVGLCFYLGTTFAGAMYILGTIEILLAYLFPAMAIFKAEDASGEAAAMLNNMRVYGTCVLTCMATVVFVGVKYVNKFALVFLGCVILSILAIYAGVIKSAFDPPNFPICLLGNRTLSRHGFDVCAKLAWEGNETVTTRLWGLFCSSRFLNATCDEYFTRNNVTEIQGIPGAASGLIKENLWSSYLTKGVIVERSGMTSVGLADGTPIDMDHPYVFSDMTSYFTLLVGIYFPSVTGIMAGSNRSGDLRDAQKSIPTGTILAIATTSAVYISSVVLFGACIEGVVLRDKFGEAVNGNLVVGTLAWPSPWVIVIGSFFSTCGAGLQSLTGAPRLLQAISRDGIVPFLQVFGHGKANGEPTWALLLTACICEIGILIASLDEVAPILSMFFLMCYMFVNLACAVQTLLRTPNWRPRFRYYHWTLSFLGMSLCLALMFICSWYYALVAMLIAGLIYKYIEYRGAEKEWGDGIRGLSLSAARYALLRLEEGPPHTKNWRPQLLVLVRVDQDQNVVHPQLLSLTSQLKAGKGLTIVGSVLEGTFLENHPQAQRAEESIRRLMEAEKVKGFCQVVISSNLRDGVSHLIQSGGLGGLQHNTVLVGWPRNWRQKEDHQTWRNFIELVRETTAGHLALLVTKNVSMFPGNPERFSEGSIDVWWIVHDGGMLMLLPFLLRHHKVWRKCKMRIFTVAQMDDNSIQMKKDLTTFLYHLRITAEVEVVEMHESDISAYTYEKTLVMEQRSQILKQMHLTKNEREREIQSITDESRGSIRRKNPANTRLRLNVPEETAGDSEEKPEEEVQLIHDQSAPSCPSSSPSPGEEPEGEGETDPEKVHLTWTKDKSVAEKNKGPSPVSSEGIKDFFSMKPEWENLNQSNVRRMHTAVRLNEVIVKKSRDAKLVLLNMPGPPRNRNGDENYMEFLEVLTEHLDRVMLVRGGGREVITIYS
PKD1 inh: blocks activity of human protein kinase D1; PKD1 kinase fluorescence polarization assay; inhibition, % (no concentration beside the values); 200,000 compounds, 0.056% hits; in the data active = inhibition above about 50%
KCC2 secondary: confirmation of human KCC2 transport modulators | shares compounds with Cl transport mod | HEK293-KCC2, thallium flux, FluoZin2 fluorescence; active compounds read high | normalised thallium flux (F/F0 slope) at 10 µM | 3,700 compounds, 15% hits | AID 1713;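 active = thallium flux slope above the same plate's solvent-only control mean plus 3 SD; inconclusive = the two replicate wells disagree; inactive = no significant difference from solvent-only control wells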
KCC2 bumet counter: thallium flux persisting under bumetanide in KCC2 cells, counter-screen secondary assay; shares compounds with Cl transport mod; AID 1714; 3,700 compounds, 49% hits; HEK293-KCC2 + bumetanide/ouabain, thallium flux FluoZin2; active compounds read high; normalized thallium flux at 10 µM;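 active = thallium entry rate above the same plate's blocked-transporter control wells by more than 3 SD; inconclusive = the two repeat wells disagree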;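 note: raw slope of fluorescence over initial fluorescence between 10 and 20 s after thallium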
KCC2 secondary2: confirmation of human KCC2 transport modulators | HEK293-KCC2, thallium flux FluoZin2 fluorescence; actives lie on both sides; F/F0 rise rate, 10–20 s post-thallium | AID 1715 | normalized thallium flux at 10 µM | shares compounds with Cl transport mod | 3,700 compounds, 23% hits;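 active = thallium flux slope more than 3 SD above or below the plate's solvent-only control mean, mostly below; inconclusive = the two repeat wells disagreed; inactive = no significant shift from solvent-only controls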
HEK293 Tl flux: acts in parental HEK cells, KCC2 counter-screen | shares compounds with Cl transport mod | HEK293 parental cells, thallium flux FluoZin2, ouabain; baseline-ratio fluorescence slope, 10–20 s after thallium | thallium flux rate (normalised fluorescence) at 10 µM | 3,700 compounds, 46% hits | AID 1716;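 active = thallium flux rate significantly above the same plate's solvent-only control wells, beyond their mean plus 3 SD; inconclusive = the two replicate wells gave conflicting results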
KCC2 ouabain: KCC2 (human) modulation, ouabain retest; shares compounds with Cl transport mod; 3,700 compounds, 48% hits; HEK293-KCC2, thallium flux FluoZin2 fluorescence; bidirectional: low = inhibitor, high = activator; raw Tl+ flux slope (below DMSO = inhibition, above = activation) at 10 µM; AID 1717;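 active = thallium flux slope beyond 3 SD from same-plate DMSO control mean in most replicates, usually higher, sometimes lower; inconclusive = repeat tests gave conflicting results; inactive = no significant difference from controls in most replicates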;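 note: slope of initial-normalized fluorescence between seconds 10 and 20 after thallium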
HEK293 Tl flux2: parental HEK flux effect, counter-screen 2 | shares compounds with Cl transport mod | HEK293 parental, thallium flux FluoZin-2 fluorescence slope | thallium flux slope at 10 µM | 3,700 compounds, 33% hits;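 active = thallium flux slope above the same plate's solvent-control mean plus 3 SD in both duplicate wells; inconclusive = duplicate wells that disagreed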;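 note: run without ouabain in cells lacking the KCC2 cotransporter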
Hits are given with their value; - = inactive; ? = inconclusive; . = no result shown.

SMILES	ROMK primary	p97 inhibitor	MDM2 E3 inh	Redox H2O2 prof	Cl transport mod	PKD1 inh	KCC2 secondary	KCC2 bumet counter	KCC2 secondary2	HEK293 Tl flux	KCC2 ouabain	HEK293 Tl flux2
Cc1onc(-c2ccccc2)c1C(=O)NNC(=S)NC(=O)c1ccc(Cl)cc1Cl	.	-	-	-	16	-	?	0.044	0.055	0.039	0.045	0.042
C/C(Cl)=C\Cn1c(O)c(N=NC(N)=S)c2cc(Br)ccc21	-	-	-	-	36	-	-	0.029	0.054	0.043	0.062	0.03
Cc1ccc(S(=O)(=O)N2CCCC2C(=O)Nc2nc3ccccc3s2)cc1 (centres undefined)	.	-	-	-	-	-	.	.	.	.	.	.
Cn1cc(SCC(=O)Nc2ccc3c(c2)OCCO3)c2ccccc21	.	-	-	-	-	-	.	.	.	.	.	.
O=C(C/C=N/OCc1ccc(Cl)cc1Cl)c1ccccc1	.	-	-	-	-	-	.	.	.	.	.	.
CCOC(=O)NC(=O)CSc1cc(C)c2cc(C)cc(C)c2n1	-	-	-	-	-	-	.	.	.	.	.	.
COc1ccc(O)c(C(=O)CC(=O)c2ccccc2C)c1	-	-	-	-	29	-	-	0.025	?	0.018	0.031	0.022
CSc1ccc(S(=O)(=O)Nc2c(C)cccc2C)cc1	-	-	-	-	-	-	.	.	.	.	.	.
CCN(CC)C1CCN(C(=O)CCc2nnc(CCc3ccccc3)o2)C1 (centres undefined)	.	-	-	-	.	-	.	.	.	.	.	.
O=C(Oc1c(Cl)cc(Cl)c2cccnc12)c1cccs1	-	-	-	-	3	-	-	0.03	-	0.016	0.035	?
CNC(=S)N(Cc1cc2ccc(OC)cc2[nH]c1=O)CC1CCCO1 (centres undefined)	-	-	-	-	-	-	.	.	.	.	.	.
Cc1ccc(Cl)cc1N1CCN(C(=O)Cc2ccc(-n3c(=O)[nH]c4ccsc4c3=O)cc2)CC1	.	-	-	-	-	-	.	.	.	.	.	.
Cc1nc(N2CCN(C(=O)c3ccc(Cl)cc3)CC2)c(C#N)c2c1COC(C)(C)C2	-	-	-	-	-	-	-	-	-	?	-	-
O=C(O)c1cc2ccc3ccccc3c2oc1=O	-	-	-	-	-	-	.	.	.	.	.	.
CCOC(=O)c1c(N/N=C/c2ccncc2)n[nH]c1C	-	-	-	-	18	-	-	-	-	?	-	-
CN1C(=O)C(=C2CCCCCC2)SC1=S	-	-	-	-	.	-	.	.	.	.	.	.
Nc1c(C(=O)Nc2ccccc2F)sc2nc(Cc3ccccc3)cc(C(F)(F)F)c12	.	-	-	-	-	-	.	.	.	.	.	.
CC(=O)Nc1c(S(=O)(=O)c2ccccc2)c2nc3ccccc3nc2n1Cc1ccccc1	.	-	-	-	-	-	.	.	.	.	.	.
COc1ccc2[nH]c(=O)c(CN(CC3CCCO3)C(=O)Nc3ccccc3OC)cc2c1 (centres undefined)	.	-	-	-	-	-	.	.	.	.	.	.
Cc1cc(/C=N/n2cnnc2)c(C)n1-c1ccc(Cl)cc1	.	-	-	-	-	-	.	.	.	.	.	.
CC(C)CN1C(=O)/C(=C/c2ccco2)NC1=S	-	-	-	-	53	-	-	0.015	-	0.058	0.034	0.018
Cc1cccc(Nc2nnc(SCC(=O)Nc3cccc(S(=O)(=O)N4CCCCC4)c3)s2)c1	.	-	-	-	-5.14	-	-	-	?	?	0.0145	-
CC(Sc1nnnn1-c1ccccc1)C(=O)Nc1ccc(Cl)cn1 (centres undefined)	-	-	-	-	-4.4	-	-	-	0.026	0.006	0.015	?
CC(C)C(=O)NC(=S)N1CCc2ccccc21	-	-	-	-	5.2	-	-	0.021	?	0.018	0.028	0.017
CCOc1ccc2nc(N3C(=O)/C(=C/c4ccc(Cl)cc4)NC3=S)sc2c1	.	-	-	-	19	-	-	0.045	0.049	0.063	0.048	0.047
SMILES	ROMK primary	p97 inhibitor	MDM2 E3 inh	Redox H2O2 prof	Cl transport mod	PKD1 inh	KCC2 secondary	KCC2 bumet counter	KCC2 secondary2	HEK293 Tl flux	KCC2 ouabain	HEK293 Tl flux2
CCCCCc1nc2ccccc2c(=O)n1N	.	-	-	-	.	-	.	.	.	.	.	.
CC1CCc2sc(C(=O)OC(C)C(=O)Nc3ncc(Cl)cc3Cl)cc2C1 (centres undefined)	-	-	-	-	-	-	.	.	.	.	.	.
O=C(c1ccc(S(=O)(=O)N2CCCCCC2)cc1)N1CCC(CN2C(=O)c3cccc4cccc(c34)C2=O)CC1	-	-	-	-	-	-	.	.	.	.	.	.
Cc1ccc(OCc2nnc(SCC(=O)Nc3ncc(C)s3)o2)cc1	.	-	-	.	-	.	.	.	.	.	.	.
COc1cccc(C(=O)Nc2nnc(-c3ccc(Cl)cc3)o2)c1	.	.	-	.	46	.	?	0.11	0.095	0.095	0.1	0.089
O=C(Nc1ccccc1C(=O)NCC1CCCO1)c1ccc(Cl)cc1Cl (centres undefined)	-	-	-	-	-	-	.	.	.	.	.	.
O=C(N/N=C/c1ccc([N+](=O)[O-])s1)c1ccccc1	-	-	-	-	6.36	-	-	0.0172	-	?	0.0278	?
CC(C)n1nc(C(=O)Nc2nc3ccccc3[nH]2)c2ccccc2c1=O	-	-	-	-	-4	-	-	-	0.025	?	-	-
CC1(C)Cc2c(C#N)c(NCCc3ccccc3)nc(-c3ccco3)c2CO1	-	-	-	-	-	-	-	-	-	-	-	-
O=C(NC(=S)Nc1ccccc1N1CCCCC1)c1ccccc1	-	-	-	-	12	-	-	0.023	-	0.011	0.028	?
COc1ccc(C(=O)CC(=O)c2ccccc2O)cc1OC	-	-	-	-	7.1	-	-	0.011	-	0.013	-	-
CSc1ncc(Cl)c(C(=O)C(C#N)c2nc3c(C)cc(C)cc3c(=O)[nH]2)n1 (centres undefined)	-	-	-	-	5	-	-	0.019	-	0.016	?	0.015
CCOC(=O)c1ccccc1NC(=O)CSc1nc2ccccc2n1CC(=O)N1CCCC1	.	-	-	-	-	-	.	.	.	.	.	.
